Values after ≈ are worked out from the molar mass of the structure shown.
Legend:
[1] = test system: Klebsiella pneumoniae; experiment: Antibacterial activity against Klebsiella pneumoniae 700603 after 20 hrs by broth microdilution assay; type: functional; details: Klebsiella pneumoniae, 700603, 20 h
Method in brief: (§1)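 Medium is tryptic soy broth, 37°C. Overnight culture is adjusted to 0.5 McFarland, diluted 1:100 and exposed to serial dilutions (test agents from 1 mM or 1 mg/mL DMSO stocks; control antibiotics in water). Incubation lasts 20 h. MIC is the lowest concentration with no visible growth.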

[2] = test system: Citrobacter freundii; experiment: Antibacterial activity against Citrobacter freundii 4_7_47CFAA after 20 hrs by broth microdilution assay; type: functional
Method in brief: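 Brucella broth, 37°C, 5% CO2. Inoculum is 0.5 McFarland diluted 1:100, with serial drug dilutions from DMSO stocks (1 mM or 1 mg/mL) and control antibiotics in water.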

[3] = test system: Burkholderia multivorans; experiment: Antibacterial activity against Burkholderia multivorans CF2 after 20 hrs by broth microdilution assay; type: functional; details: CF2, 20 h; method in brief: as §1
[4] = test system: Bacillus anthracis; experiment: Antibacterial activity against Bacillus anthracis UM23-1 after 20 hrs by broth microdilution assay; type: functional; details: UM23-1, 20 h
[5] = test system: Salmonella typhi; experiment: Antibacterial activity against Salmonella typhi Ty2 after 20 hrs by Todd Hewitt broth broth microdilution method; type: functional, Salmonella enterica subsp. enterica serovar Typhi str. Ty2; details: Salmonella enterica
[6] = test system: Yersinia enterocolitica; experiment: Antibacterial activity against Yersinia enterocolitica WA-314 after 20 hrs by broth microdilution assay; type: functional; details: WA-314, 20 h
Method in brief: (§2)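 Yersinia cultured in tryptic soy broth at 28°C. A 0.5 McFarland suspension diluted 1:100 receives serial dilutions of agents from 1 mM or 1 mg/mL DMSO stocks; control antibiotics are in water.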

[7] = test system: Yersinia pestis; experiment: Antibacterial activity against Yersinia pestis Kim D2 after 20 hrs by broth microdilution assay; type: functional; details: Kim D2, 20 h
[8] = test system: Proteus mirabilis; experiment: Antibacterial activity against Proteus mirabilis HM-752 after 20 hrs by broth microdilution assay; type: functional; details: HM-752, 20 h; method in brief: as §1
[9] = test system: Rhodococcus erythropolis; experiment: Antibacterial activity against Rhodococcus erythropolis SK121 after 20 hrs by broth microdilution assay; type: functional; details: SK121, 20 h
Method in brief: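 R. erythropolis grown in brain heart infusion broth at 30°C. A 0.5 McFarland suspension diluted 1:100 is treated with serial dilutions from 1 mM or 1 mg/mL DMSO stocks; control antibiotics are in water.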

[10] = test system: Streptococcus agalactiae; experiment: Antibacterial activity against Streptococcus agalactiae SGBS005 after 20 hrs by broth microdilution assay; type: functional; details: SGBS005, 20 h
[11] = test system: Staphylococcus aureus; experiment: Antibacterial activity against vancomycin-resistant Staphylococcus aureus HIP14300 after 20 hrs by broth microdilution assay; type: functional; details: HIP14300, 20 h
[12] = test system: Enterococcus faecium; experiment: Antibacterial activity against vancomycin-resistant Enterococcus faecium ATCC 700221 after 20 hrs by broth microdilution assay; type: functional; details: ATCC 700221, 20 h
Method in brief: (§3)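 Brain heart infusion broth at 37°C; E. faecium under 5% CO2. Cells at 0.5 McFarland are diluted 1:100 and exposed to serial dilutions (DMSO stocks 1 mM or 1 mg/mL; controls in water).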

[13] = test system: Shigella dysenteriae; experiment: Antibacterial activity against Shigella dysenteriae Newcastle 1934 after 20 hrs by broth microdilution assay; type: functional; details: Newcastle 1934, 20 h; method in brief: as §1
[14] = test system: Escherichia coli; experiment: Antibacterial activity against Escherichia coli DC10B after 20 hrs by broth microdilution assay; type: functional; method in brief: as §1
[15] = test system: Acinetobacter baumannii; experiment: Antibacterial activity against Acinetobacter baumannii AB5075 after 20 hrs by broth microdilution assay; type: functional; details: AB5075, 20 h
[16] = test system: HepG2; experiment: Cytotoxicity against human HepG2 cells assessed as reduction in cell viability after 72 hrs by MTT assay; type: cell-based; details: HepG2, 72 h
[17] = test system: Francisella tularensis; experiment: Antibacterial activity against Francisella tularensis Utah 112 after 20 hrs by broth microdilution assay; type: functional; details: Utah 112, 20 h
[18] = test system: Streptococcus pneumoniae; experiment: Antibacterial activity against Streptococcus pneumoniae TCH8431 after 20 hrs by broth microdilution assay; type: functional; details: TCH8431, 20 h
[19] = test system: Pseudomonas aeruginosa; experiment: Antibacterial activity against Pseudomonas aeruginosa ATCC 15442 after 20 hrs by broth microdilution assay; type: functional; details: ATCC 15442, 20 h; method in brief: as §1
[20] = test system: Bacillus cereus; experiment: Antibacterial activity against Bacillus cereus Gibson 971 after 20 hrs by broth microdilution assay; type: functional; details: Gibson 971, 20 h
[21] = test system: Listeria monocytogenes; experiment: Antibacterial activity against Listeria monocytogenes Gibson after 20 hrs by broth microdilution assay; type: functional; method in brief: as §3
[22] = test system: Vibrio cholerae; experiment: Antibacterial activity against Vibrio cholerae TS D4 after 20 hrs by Todd Hewitt broth broth microdilution method; type: functional; details: TS D4, 20 h
[23] = test system: Burkholderia cepacia; experiment: Antibacterial activity against Burkholderia cepacia UCB 717 after 20 hrs by broth microdilution assay; type: functional; details: UCB 717, 20 h; method in brief: as §1
[24] = test system: Micrococcus luteus; experiment: Antibacterial activity against Micrococcus luteus SK58 after 20 hrs by broth microdilution assay; type: functional; details: SK58, 20 h
[25] = test system: Bacillus anthracis; experiment: Antibacterial activity against Bacillus anthracis Weybridge after 20 hrs by broth microdilution assay; type: functional
[26] = test system: Corynebacterium striatum; experiment: Antibacterial activity against Corynebacterium striatum FS-1 after 20 hrs by broth microdilution assay; type: functional; details: FS-1, 20 h
[27] = test system: Streptococcus pyogenes; experiment: Antibacterial activity against Streptococcus pyogenes H293 after 20 hrs by broth microdilution assay; type: functional; details: H293, 20 h
[28] = test system: Staphylococcus aureus; experiment: Antibacterial activity against methicillin-resistant Staphylococcus aureus COL after 20 hrs by broth microdilution assay; type: functional
[29] = test system: Staphylococcus aureus; experiment: Antibacterial activity against vancomycin-intermediate resistant Staphylococcus aureus AR-217 after 20 hrs by broth microdilution assay; type: functional; details: AR-217, 20 h
[30] = test system: Yersinia pseudotuberculosis; experiment: Antibacterial activity against Yersinia pseudotuberculosis P61 after 20 hrs by broth microdilution assay; type: functional; details: P61, 20 h; method in brief: as §2
[31] = test system: Staphylococcus epidermidis; experiment: Antibacterial activity against vancomycin-intermediate resistant Staphylococcus epidermidis NRS6 after 20 hrs by broth microdilution assay; type: functional; details: NRS6, 20 h
[32] = test system: Yersinia pestis; experiment: Antibacterial activity against Yersinia pestis Kuma D7 after 20 hrs by broth microdilution assay; type: functional; details: Kuma D7, 20 h
[33] = test system: Brucella neotomae; experiment: Antibacterial activity against Brucella neotomae 5K33 after 20 hrs by broth microdilution assay; type: functional; details: 5K33, 20 h
[34] = test system: Bacillus anthracis; experiment: Antibacterial activity against Bacillus anthracis Ames 35 after 20 hrs by broth microdilution assay; type: functional; details: Ames 35, 20 h
[35] = test system: Bacillus anthracis; experiment: Antibacterial activity against Bacillus anthracis Sterne 34F2 after 20 hrs by broth microdilution assay; type: functional; details: Sterne 34F2, 20 h
[36] = test system: Staphylococcus epidermidis; experiment: Antibacterial activity against vancomycin-intermediate resistant Staphylococcus epidermidis NRS53 after 20 hrs by broth microdilution assay; type: functional; details: NRS53, 20 h

| SMILES | MIC [1] [µM] | MIC [2] [µM] | MIC [3] [µM] | MIC [4] [µM] | MIC [5] [µM] | MIC [6] [µM] | MIC [7] [µM] | MIC [8] [µM] | MIC [9] [µM] | MIC [10] [µM] | MIC [11] [µM] | MIC [12] [µM] | MIC [13] [µM] | MIC [14] [µM] | MIC [15] [µM] | IC50 [16] [µM] | MIC [18] [µM] | MIC [27] [µM] | MIC [28] [µM] | MIC [31] [µM] | further results |
| --- | --- | --- | --- | --- | --- | --- | --- | --- | --- | --- | --- | --- | --- | --- | --- | --- | --- | --- | --- | --- | --- |
| CCCSSC(=S)N(CC)CC | > 32 | > 32 | 32 (≈ 7.15 µg/mL) | 4 (≈ 0.894 µg/mL) | > 32 | > 32 | 16 (≈ 3.57 µg/mL) | > 32 | 16 (≈ 3.57 µg/mL) | > 32 | 16 (≈ 3.57 µg/mL) | > 32 | > 32 | > 32 | > 32 | 51 | > 32 | 32 (≈ 7.15 µg/mL) | 16 (≈ 3.57 µg/mL) | 32 (≈ 7.15 µg/mL) | MIC [17]: 32 µM (≈ 7.15 µg/mL); MIC [19]: > 32 µM; MIC [20]: 1 µM (≈ 0.223 µg/mL); MIC [21]: 16 µM (≈ 3.57 µg/mL); MIC [22]: 32 µM (≈ 7.15 µg/mL); MIC [23]: > 32 µM; MIC [24]: 16 µM (≈ 3.57 µg/mL); MIC [25]: 4 µM (≈ 0.894 µg/mL); MIC [26]: > 32 µM; MIC [29]: 8 µM (≈ 1.79 µg/mL); MIC [30]: > 32 µM; MIC [32]: 32 µM (≈ 7.15 µg/mL); MIC [33]: > 32 µM; MIC [34]: 4 µM (≈ 0.894 µg/mL); MIC [35]: 4 µM (≈ 0.894 µg/mL) |
| CN[C@H](CC(C)C)C(=O)N[C@H]1C(=O)N[C@@H](CC(N)=O)C(=O)N[C@H]2C(=O)N[C@H]3C(=O)N[C@H](C(=O)N[C@H](C(=O)O)c4cc(O)cc(O)c4-c4cc3ccc4O)[C@H](O)c3ccc(c(Cl)c3)Oc3cc2cc(c3O[C@@H]2O[C@H](CO)[C@@H](O)[C@H](O)[C@H]2O[C@H]2C[C@](C)(N)[C@H](O)[C@H](C)O2)Oc2ccc(cc2Cl)[C@H]1O [VANCOMYCIN] | – | – | – | – | – | – | – | – | – | ≤ 0.5 | > 32 | > 32 | – | – | – | – | ≤ 0.5 | ≤ 0.5 | 1 (≈ 1.45 µg/mL) | 8 (≈ 11.6 µg/mL) | MIC [36]: 8 µg/mL (≈ 5.52 µM) |
| CCCCCCSSC(=S)N(CC)CC [DIETHYLCARBAMO(DITHIOPEROXO)THIOATE] | > 32 | > 32 | > 32 | 2 (≈ 0.531 µg/mL) | > 32 | > 32 | 32 (≈ 8.5 µg/mL) | > 32 | 8 (≈ 2.12 µg/mL) | > 32 | 8 (≈ 2.12 µg/mL) | > 32 | > 32 | > 32 | > 32 | 51 | > 32 | > 32 | 16 (≈ 4.25 µg/mL) | 8 (≈ 2.12 µg/mL) | MIC [17]: 32 µM (≈ 8.5 µg/mL); MIC [19]: > 32 µM; MIC [20]: 2 µM (≈ 0.531 µg/mL); MIC [21]: 8 µM (≈ 2.12 µg/mL); MIC [22]: > 32 µM; MIC [23]: > 32 µM; MIC [24]: 16 µM (≈ 4.25 µg/mL); MIC [25]: 8 µM (≈ 2.12 µg/mL); MIC [26]: 16 µM (≈ 4.25 µg/mL); MIC [29]: 4 µM (≈ 1.06 µg/mL); MIC [30]: > 32 µM; MIC [32]: 32 µM (≈ 8.5 µg/mL); MIC [33]: > 32 µM; MIC [34]: 4 µM (≈ 1.06 µg/mL); MIC [35]: 4 µM (≈ 1.06 µg/mL) |

From ChEMBL document CHEMBL4219167, “Disulfiram-based disulfides as narrow-spectrum antibacterial agents” (Bioorg Med Chem Lett, 2018)
